{
  "source": "ChEMBL document CHEMBL1671691",
  "about": "(Antimicrob Agents Chemother, 2010)",
  "key": {"[1]": {"system": "Influenza A virus", "test": "Antiviral activity against adamantane-, zanamivir-susceptible oseltamivir-resistant Influenza A virus (A/North Carolina/02/ 2009(H1N1)) harboring M2 S31N mutant infected in MDCK cells assessed as inhibition of viral replication after 3 days by microscopic analysis using crystal violet stain", "assay_type": "functional, organism-based", "method_in_brief": "(§1)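 Confluent MDCK-ATCC monolayers infected with virus diluted to give 15–45 plaques/well. Adsorption 1 h at 37°C without drug, then washed. Overlaid with 0.8% agarose in MEM containing drug plus TPCK-trypsin: 3 μg/ml for seasonal viruses, 2 μg/ml for 2009 A(H1N1). Incubated 3 days at 37°C, 5% CO2. Ethanol-fixed, crystal violet-stained, plaques counted. EC50 by curve fit; duplicates on three occasions, mean ± SD.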"}, "[2]": {"system": "Influenza A virus", "test": "Antiviral activity against adamantane-resistant zanamivir-,oseltamivir-susceptible Influenza A virus (A/New York/34/2008(H1N1)) harboring M2 L26I mutant infected in MDCK cells assessed as inhibition of viral replication after 3 days by microscopic analysis using crystal violet stain", "assay_type": "functional, organism-based", "method_in_brief": "as §1"}, "[3]": {"system": "Influenza A virus", "test": "(§2) Antiviral activity against oseltamivir-susceptible zanamivir-, adamantane-resistant Influenza A virus (A/pdm/Illinois/10/2009(H1N1)) harboring M2 V28I, S31N mutant and neuraminidase H274Y mutant infected in MDCK cells assessed as inhibition of viral replication after 3 days by microscopic analysis using crystal violet stain", "assay_type": "functional, organism-based, (A/Illinois/10/2009(H1N1))"}, "[4]": {"system": "Influenza A virus", "test": "Antiviral activity against Influenza A virus (A/Illinois/10/2009(H1N1)) harboring neuraminidase H275Y mutant infected in MDCK cells from ATCC assessed as log reduction in viral titer at 1.6 uM after 24 hrs by immunofluorescent assay", "assay_type": "functional", "method_in_brief": "(§3)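 Yield reduction in MDCK-ATCC or MDCK-Mill Hill cells infected at MOI ∼0.01. Adsorption 1 h at 4°C, washed, then DMEM with 2 μg/ml TPCK-trypsin and drug. At 24 h, supernatants were titrated by immunofluorescent focus assay on MDCK cells with anti-NP monoclonals and FITC secondary. Titres as log10 FFU per 100 μl; detection limit <10 FFU. Quadruplicate, mean ± SD.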"}, "[5]": {"system": "Influenza A virus", "test": "Antiviral activity against adamantane-susceptible zanamivir-, oseltamivir-resistant Influenza A virus (A/Santiago/5248/2008(H1N1)) harboring neuraminidase D198E mutant infected in MDCK cells assessed as inhibition of viral replication after 3 days by microscopic analysis using crystal violet stain", "assay_type": "functional, organism-based"}, "[6]": {"system": "Influenza A virus", "test": "(§4) Antiviral activity against adamantane-resistant zanamivir-,oseltamivir-susceptible Influenza A virus (A/pdm/California/04/2009(H1N1)) harboring M2 V28I, S31N mutant infected in MDCK cells assessed as determination of viral titer in cell culture at 128 uM after 24 hrs by immunofluorescence assay", "assay_type": "functional, organism-based", "settings": "A/California/04/2009(H1N1)"}, "[7]": {"system": "Influenza A virus", "test": "Antiviral activity against Influenza A virus (A/Washington/29/2009(H1N1)) harboring neuraminidase H275Y mutant infected in MDCK cells from ATCC assessed as inhibition of viral replication after 3 days by microscopic analysis using crystal violet stain", "assay_type": "functional", "method_in_brief": "as §1"}, "[8]": {"system": "Influenza A virus", "test": "Antiviral activity against adamantane-, zanamivir-susceptible oseltamivir-resistant Influenza A virus (A/New Jersey/15/2007(H1N1)) harboring neuraminidase H274Y mutant infected in MDCK cells assessed as inhibition of viral replication after 3 days by microscopic analysis using crystal violet stain", "assay_type": "functional, organism-based", "method_in_brief": "as §1"}, "[9]": {"system": "Influenza A virus", "test": "Antiviral activity against adamantane-, oseltamivir-, zanamivir-resistant Influenza A virus (A/Idaho/01/2009(H1N1)) harboring neuraminidase H274Y mutant infected in MDCK cells assessed as inhibition of viral replication after 3 days by microscopic analysis using crystal violet stain", "assay_type": "functional, organism-based, Influenza A virus (A/Idaho/01/2008(H1N1))", "method_in_brief": "as §1"}, "[10]": {"system": "Influenza A virus", "test": "Antiviral activity against Influenza A virus (A/Illinois/10/2009(H1N1)) harboring neuraminidase H275Y mutant infected in MDCK cells from ATCC assessed as inhibition of viral replication after 3 days by microscopic analysis using crystal violet stain", "assay_type": "functional", "method_in_brief": "as §1"}, "[11]": {"system": "Influenza A virus", "test": "Antiviral activity against adamantane-resistant zanamivir-,oseltamivir-susceptible Influenza A virus (A/pdm/Mexico/4604/2009 (H1N1)) harboring M2 V28I, S31N mutant infected in MDCK cells assessed as inhibition of viral replication after 3 days by microscopic analysis using crystal violet stain", "assay_type": "functional, organism-based, Influenza A virus (A/Mexico/4604/2009(H1N1))"}, "[12]": {"system": "Influenza A virus", "test": "Antiviral activity against adamantane-, zanamivir-susceptible oseltamivir-resistant Influenza A virus (A/Washington/10/2008(H1N1)) harboring M2 S31N mutant infected in MDCK cells assessed as inhibition of viral replication after 3 days by microscopic analysis using crystal violet stain", "assay_type": "functional, organism-based", "method_in_brief": "as §1"}, "[13]": {"system": "Influenza A virus", "test": "Antiviral activity against adamantane-resistant zanamivir-,oseltamivir-susceptible Influenza A virus (A/pdm/California/05/2009 (H1N1)) harboring M2 V28I, S31N mutant infected in MDCK cells assessed as inhibition of viral replication after 3 days by microscopic analysis using crystal violet stain", "assay_type": "functional, organism-based, Influenza A virus (A/California/05/2009(H1N1))"}, "[14]": {"system": "Influenza A virus", "test": "Antiviral activity against adamantane-resistant zanamivir-,oseltamivir-susceptible Influenza A virus (A/Washington/01/2007(H3N2)) harboring M2 S31N mutant infected in MDCK cells assessed as inhibition of viral replication after 3 days by microscopic analysis using crystal violet stain", "assay_type": "functional, organism-based", "method_in_brief": "as §1"}, "[15]": {"system": "Influenza A virus", "test": "as §2, with “(A/Bethesda/956/2006(H3N2))” for “(A/pdm/Illinois/10/2009(H1N1))”, “neuraminidase R292K” for “M2 V28I, S31N”, “M2 S31N” for “neuraminidase H274Y”", "assay_type": "functional, organism-based"}, "[16]": {"system": "Influenza A virus", "test": "microbe, parasite or virus in culture", "settings": "(A/Wuhan/395/1995-like (H3N2)), MDCK, 72 h"}, "[17]": {"system": "Influenza A virus", "test": "as §4, with “against 0.001 MOI” for “against”, “1.6” for “128”", "assay_type": "functional, organism-based", "settings": "A/California/04/2009(H1N1)", "method_in_brief": "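Focus inhibition assay: confluent MDCK monolayers infected at MOI ∼0.001–0.1. Adsorption 1 h at 4°C, washed twice, then DMEM with 2 μg/ml TPCK-trypsin and drug for 24 h at 37°C. Cells fixed in methanol/acetic acid at −20°C, immunostained with anti-NP monoclonals and FITC secondary, and foci counted. Supernatants also titrated by focus assay. Quadruplicate on two occasions.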"}, "[18]": {"system": "Influenza A virus", "test": "Antiviral activity against Influenza A virus (A/Washington/29/2009(H1N1)) harboring neuraminidase H275Y mutant infected in MDCK cells from Mill Hill assessed as log reduction in viral titer at 1.6 uM after 24 hrs by immunofluorescent assay", "assay_type": "functional", "method_in_brief": "as §3"}, "[19]": {"system": "Influenza A virus", "test": "Antiviral activity against adamantane-resistant zanamivir-,oseltamivir-susceptible Influenza A virus (A/pdm/California/04/2009 (H1N1)) harboring M2 V28I, S31N mutant infected in MDCK cells assessed as inhibition of viral replication after 3 days by microscopic analysis using crystal violet stain", "assay_type": "functional, organism-based, A/California/04/2009(H1N1)", "method_in_brief": "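Plaque reduction on confluent MDCK-ATCC monolayers: pretitrated virus (15–45 plaques per well) adsorbed 1 h at 37°C without drug, then washed with PBS. Agarose overlay (0.8%, in MEM) with drug added, 3 days at 37°C. Cells fixed with 70% ethanol, stained with crystal violet, plaques counted. EC50 from curve fitting, averaged over three separate experiments in duplicate, ± SD.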"}, "[20]": {"test": "Antiviral activity against adamantane-, oseltamivir-, zanamivir-resistant Influenza B virus (B/Illinois/03/2008) harboring neuraminidase E119A mutant infected in MDCK cells assessed as inhibition of viral replication after 3 days by microscopic analysis using crystal violet stain", "assay_type": "functional, cell-based", "method_in_brief": "as §1"}, "[21]": {"system": "Influenza A virus", "test": "Antiviral activity against adamantane-, zanamivir-susceptible oseltamivir-resistant Influenza A virus (A/Georgia/20/2006(H1N1)) harboring neuraminidase H274Y mutant infected in MDCK cells assessed as inhibition of viral replication after 3 days by microscopic analysis using crystal violet stain", "assay_type": "functional, organism-based", "method_in_brief": "as §1"}},
  "note": "The source made the active and inactive calls. The rule behind the calls is not given here.",
  "data": [
    {"smiles": "NC(=O)c1nc(F)cnc1O", "note": "[FAVIPIRAVIR]", "values": [
      {"measurement": "EC50", "setting": "[1]", "value": 5030, "unit": "nM"},
      {"measurement": "EC50", "setting": "[2]", "value": 190, "unit": "nM"},
      {"measurement": "EC50", "setting": "[3]", "value": 22500, "unit": "nM"},
      {"measurement": "log10FFU", "setting": "[4]", "value": 4.9},
      {"measurement": "EC50", "setting": "[5]", "value": 4700, "unit": "nM"},
      {"measurement": "Activity", "setting": "[6]", "value": "Active"},
      {"measurement": "log10FFU", "setting": "[7]", "value": 0.78},
      {"measurement": "EC50", "setting": "[8]", "value": 4900, "unit": "nM"},
      {"measurement": "EC50", "setting": "[9]", "value": 2930, "unit": "nM"},
      {"measurement": "log10FFU", "setting": "[10]", "value": 4.21},
      {"measurement": "EC50", "setting": "[11]", "value": 1210, "unit": "nM"},
      {"measurement": "EC50", "setting": "[12]", "value": 3250, "unit": "nM"},
      {"measurement": "EC50", "setting": "[13]", "value": 830, "unit": "nM"},
      {"measurement": "EC50", "setting": "[14]", "value": 4460, "unit": "nM"},
      {"measurement": "EC50", "setting": "[15]", "value": 1210, "unit": "nM"},
      {"measurement": "EC50", "setting": "[16]", "value": 5990, "unit": "nM"},
      {"measurement": "Activity", "setting": "[17]", "value": "Active"},
      {"measurement": "log10FFU", "setting": "[18]", "value": 5.4},
      {"measurement": "EC50", "setting": "[19]", "value": 1970, "unit": "nM"},
      {"measurement": "EC50", "setting": "[20]", "value": 3000, "unit": "nM"},
      {"measurement": "EC50", "setting": "[21]", "value": 2550, "unit": "nM"}
    ]}
  ]
}
